Mdm2 MdmX PPI – inhibitors of human Mdm2/MdmX interaction. O15151+Q00987. SaOS-2 split-luciferase Mdm2/MdmX complementation, luminescence. inhibition, % at 8 µM. actives 3% (n = 330,000). AID 485346;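 active = inhibition of at least 50% at 8 µM in the primary screen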
Target sequence (O15151 whole entry, looked up): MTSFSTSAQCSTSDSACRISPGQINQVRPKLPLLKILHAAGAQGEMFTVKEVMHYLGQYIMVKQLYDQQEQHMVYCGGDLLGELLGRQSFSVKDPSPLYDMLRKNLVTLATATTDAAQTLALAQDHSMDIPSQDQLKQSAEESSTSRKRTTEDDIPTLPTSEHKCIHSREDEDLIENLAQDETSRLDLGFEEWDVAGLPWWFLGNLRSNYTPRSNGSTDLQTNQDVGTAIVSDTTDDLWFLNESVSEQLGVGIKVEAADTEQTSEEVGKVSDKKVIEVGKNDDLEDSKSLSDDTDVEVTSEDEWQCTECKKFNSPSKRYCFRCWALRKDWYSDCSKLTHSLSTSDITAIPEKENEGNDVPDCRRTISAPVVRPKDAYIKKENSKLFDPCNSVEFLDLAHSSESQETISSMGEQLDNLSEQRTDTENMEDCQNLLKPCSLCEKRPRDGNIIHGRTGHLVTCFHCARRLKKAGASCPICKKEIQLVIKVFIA
Target sequence (Q00987 whole entry, looked up): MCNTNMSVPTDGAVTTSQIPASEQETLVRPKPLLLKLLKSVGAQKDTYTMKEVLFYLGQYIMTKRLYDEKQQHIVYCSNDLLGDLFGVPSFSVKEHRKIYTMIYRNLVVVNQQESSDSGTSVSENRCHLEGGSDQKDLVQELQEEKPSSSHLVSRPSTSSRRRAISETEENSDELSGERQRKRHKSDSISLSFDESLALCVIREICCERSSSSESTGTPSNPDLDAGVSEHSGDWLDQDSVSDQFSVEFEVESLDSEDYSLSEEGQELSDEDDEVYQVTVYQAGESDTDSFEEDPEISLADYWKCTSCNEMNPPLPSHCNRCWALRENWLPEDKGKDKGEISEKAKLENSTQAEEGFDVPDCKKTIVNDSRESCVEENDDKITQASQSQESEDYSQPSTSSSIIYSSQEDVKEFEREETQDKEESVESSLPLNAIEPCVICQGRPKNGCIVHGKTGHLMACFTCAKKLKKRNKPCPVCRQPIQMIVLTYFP
697 NFkB inh – inhibitors of the PMA/ionomycin-induced NF-kB reporter in 697 B cells; 697 B-cell NF-kB luciferase reporter, 16 h; inhibition, % at 4 µM; actives 0.33% (n = 330,000); AID 435022; in the data active = inhibition above about 35%
IMP-1 inh – blocks Pseudomonas aeruginosa IMP-1 metallo-beta-lactamase; purified IMP-1, nitrocefin hydrolysis, epi-absorbance fluorescence; inhibition, % at 5.6 µM; actives 0.45% (n = 290,000); AID 1556;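 active = inhibition above the mean plus 3 SD of all compounds in the same screening run, cut at about 4.5% in these data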
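System – purified recombinant IMP-1 beta-lactamase · Input – IMP-1 dispensed at 0.2 nM · Timing – 15 min preincubation plus 25 min reaction at 25 °C · Signal – Epi-absorbance fluorescence, 480 nm excitation, 530 nm emission · Measure – percent IMP-1 inhibition derived from blank-referenced optical density · Controls – Enzyme-plus-DMSO low control, enzyme-free DMSO high control · Replication – singlicate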
VIM-2 inh – inhibitors of Pseudomonas aeruginosa VIM-2 metallo-beta-lactamase. purified VIM-2, nitrocefin hydrolysis, epi-absorbance fluorescence. inhibition, % at 5.6 µM. actives 0.89% (n = 290,000). AID 1527;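 active = inhibition above the mean of all tested compounds plus 3 SD, cutoff set per screening run, cut at about 7.5% in these data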;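 note: red hydrolysis product quenches plate fluorescence so inhibitors raise well fluorescence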
Jurkat NFkB inh – lowers PMA/ionomycin-induced NF-kB signal in Jurkat cells | PMA/ionomycin-induced NF-kB luciferase reporter, luminescence | inhibition, % at 4 µM | actives 0.53% (n = 330,000) | AID 435003; in the data active = inhibition above about 50%
aSyn UTR inh – 5' untranslated region of α-synuclein, MLPCN primary screen; alpha-synuclein 5'UTR reporter, inhibitor activity; inhibition, % (tested at 7.5 µM); actives 0.82% (n = 300,000); AID 1813; in the data active = inhibition above about 60%; inconclusive = no clear call, values can overlap the other calls;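 note: H4 neuroglioblastoma cells stably carrying SNCA 5'UTR luciferase fusion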
Each line names hits and unclear results; the compound was inactive in the other large screens. Rows were chosen to be rich in hits. Some 4.7% of all compounds tested hit in one or more screens of this group.

Cc1ccc(NC(=O)NCC2CCN(Cc3cccc(Cl)c3)CC2)cc1Cl	none
N/C(Cc1ccc([N+](=O)[O-])cc1)=N\OC(=O)c1ccco1	none
COc1ccc(-c2cc(-c3cc(F)ccc3O)[nH]n2)cc1OC	IMP-1 inh 5.2 (no result: aSyn UTR inh)
CCn1c(=O)c2cc(C(=O)N3CCN(C)CC3)sc2c2ccccc21	VIM-2 inh 9.0
O=C(/C=C/c1cccc([N+](=O)[O-])c1)N1CCN(c2ccccn2)CC1	none
CCOc1ccc(-n2c(SCC(=O)Nc3ccccc3CC)nc3n[nH]c(C)c3c2=N)cc1	none
CC[C@@]1(C(=O)OC)N[C@H](CN(C)S(=O)(=O)c2ccccc2)[C@@H]2C(=O)N(C)C(=O)[C@@H]21	none (no result: IMP-1 inh, VIM-2 inh, aSyn UTR inh)
CCn1c(SCc2ccccc2Cl)nc2nc3c(cc2c1=O)CCCC3	none (no result: Mdm2 MdmX PPI, 697 NFkB inh, Jurkat NFkB inh)
CCN(CC)c1ncnc2c1sc1nc(N3CCOCC3)c3c(c12)CCC3	IMP-1 inh 7.0 (no result: Mdm2 MdmX PPI, 697 NFkB inh, Jurkat NFkB inh, aSyn UTR inh)
C/C(=N\NC(=O)c1nnn(-c2nonc2N)c1CN(C)c1ccccc1)c1ccccn1	aSyn UTR inh 88 (no result: Mdm2 MdmX PPI, 697 NFkB inh, Jurkat NFkB inh)
CC(C)CC(=O)Nc1cccc2c1C(=O)N(c1ccccc1)C2=O	IMP-1 inh 7.5
CC1C=CC(C)C(C(=O)O)C1C(=O)O (stereo unspecified)	IMP-1 inh 23
O=C(O)c1cc2ccccc2cc1Nc1ccccc1	none
NC1=NC(=Nc2cccc(S(N)(=O)=O)c2)c2ccccc21	none
CCn1c(SCC(=O)Nc2cc(C)nn2-c2ccccc2)nnc1-c1cccs1	none
COc1ccc(N(CC(=O)N/N=C/c2cccnc2)S(=O)(=O)c2ccc(C)cc2)cc1OC	none
Cc1cc2nc3c(=O)n(CCc4ccccc4)c(=O)[nH]c3nc2cc1N	none
S=c1[nH]nc(CCc2nc3ccccc3[nH]2)n1-c1ccccc1	VIM-2 inh 7.8
O=C(O)C1Nc2c(O)cccc2C2C=CCC12 (stereo unspecified)	VIM-2 inh 12 (no result: aSyn UTR inh)
Cc1cc(C)cc(C(=O)NCC(=O)N2CCC(C(N)=O)CC2)c1	none (no result: IMP-1 inh, VIM-2 inh, aSyn UTR inh)
Cc1nc(C(=O)O)sc1C1(C)CC(c2cccc([N+](=O)[O-])c2)=NO1 (stereo unspecified)	none (no result: IMP-1 inh, VIM-2 inh)
O=C(CCN1C(=O)C2C3CCC(C3)C2C1=O)Nc1cccc(Cl)c1 (stereo unspecified)	IMP-1 inh 5.9
Cc1ccc2c(c1)N(CC(=O)NCC(C)c1ccccc1)C(=O)c1cccnc1O2 (stereo unspecified)	none
O=c1oc2c(O)c(O)cc3c(=O)oc4c(O)c(O)cc1c4c23	IMP-1 inh 6.1 (no result: Mdm2 MdmX PPI, 697 NFkB inh, Jurkat NFkB inh, aSyn UTR inh)
O=c1c([N+](=O)[O-])cccn1Cc1cccc(Br)c1	none
COc1ccc(C2=[N+](C)CCn3cccc32)c(OC)c1	IMP-1 inh 7.2
O=C(COC(=O)COc1ccc(Cl)cc1)NC1CCCCCC1	none (no result: IMP-1 inh, VIM-2 inh, aSyn UTR inh)
CCOC(=O)C1(CCOc2ccccc2)CCN(Cc2ccc(O)c(Cl)c2)CC1	aSyn UTR inh 108
Cn1c(SCC(=O)O)nc2ccccc2c1=O	VIM-2 inh 11
Cc1ccc(C=Nc2cccnc2N)cc1	IMP-1 inh 4.8
CCC(C)C(NC(=O)OC(C)(C)C)C(=O)NCc1ccco1 (stereo unspecified)	none
COc1ccc(C(=O)Nc2cc(C)on2)c(OC)c1	none
C[C@H](CO)N1C[C@H](C)[C@@H](CN(C)S(=O)(=O)c2ccc(F)cc2)Oc2ccc(NC(=O)C3CC3)cc2C1=O	none (no result: IMP-1 inh, VIM-2 inh, aSyn UTR inh)
CCOc1ccc(NS(=O)(=O)c2cc(C(=O)NCCN3CCOCC3)ccc2C)cc1	none (no result: IMP-1 inh, VIM-2 inh, aSyn UTR inh)
COc1cc(/C=C2\C(=N)N3N=CSC3=NC2=O)ccc1OS(=O)(=O)c1ccccc1	none (no result: aSyn UTR inh)
COc1ccc(C(=O)n2cnc(N)n2)cc1	none
Cc1ccc(S(=O)(=O)N2C(=S)SCC2(C)C)cc1	IMP-1 inh 5.4 (no result: Mdm2 MdmX PPI, 697 NFkB inh, Jurkat NFkB inh)
CCCC(=O)Nc1ccc(C(=O)Nc2cccc(OC)c2)cc1	none
CCC(C)(C)NC(=O)CN(Cc1ccc(F)cc1)C(=O)CCC(=O)Nc1ccccn1	none
CCCc1cc(NCCN(C)C)n2c(nc3ccccc32)c1C#N	VIM-2 inh 8.3
Cc1nnc(NC(=O)CSc2nnc(CC(=O)Nc3ccccc3Cl)n2C)s1	none
Cc1cc([N+](=O)[O-])ccc1-c1ccc(C2Nc3ccccc3C(=O)N2O)o1 (stereo unspecified)	aSyn UTR inh 83
COc1ccc(Cc2n[nH]c(=S)n2-c2ccc3c(c2)OCCO3)cc1	none
C=CCN(C(=O)Cc1cccs1)c1nc(-c2ccc(S(C)(=O)=O)cc2)cs1	IMP-1 inh 5.3
COc1ccc(Oc2ccc(/C=N/NC(=O)c3cccnc3)cc2[N+](=O)[O-])cc1	none
CC(OC(=O)CSc1ccc([N+](=O)[O-])cc1)C(=O)NCc1ccccc1 (stereo unspecified)	none (no result: IMP-1 inh, VIM-2 inh)
CC(C)C(=O)Nc1ccc(-c2nc3cccnc3o2)cc1	none
CC1CCCN(S(=O)(=O)c2ccc(C(=O)Nc3nnc(-c4ccccc4Cl)o3)cc2)C1 (stereo unspecified)	aSyn UTR inh 78
Cc1cc(-c2n[nH]c(=S)n2CC(C)C)cs1	VIM-2 inh 8.6
O=C1c2ccccc2-c2nnc(-c3ccc(F)cc3)cc21	none
Cc1ccc(S(=O)(=O)N2CCCCC2C(=O)Nc2ccc(N(C)C)cc2)cc1 (stereo unspecified)	none (no result: IMP-1 inh, VIM-2 inh, aSyn UTR inh)
C=CCN(c1ccccc1OC)S(=O)(=O)c1ccc(Cl)c(C(=O)Nc2ccc(N3CCOCC3)cc2)c1	aSyn UTR inh 89
CCOC(=O)c1cnc2c(OC)cccc2c1NCc1cccnc1	VIM-2 inh 10.9
Cc1cccc(C)c1NC(=O)c1ccccc1C(=O)O	none
CCCCn1c(-c2ccc([N+](=O)[O-])cc2)n[nH]c1=S	VIM-2 inh 13
COc1ccc(C(=O)NC2CCc3ccccc32)cc1OC1CCN(C(C)=O)CC1 (stereo unspecified)	none
Cc1ccc(NC(=O)NC(=O)N(C(C)C)S(=O)(=O)c2ccc(C)cc2)cc1	none
CCCCOc1ccc(-c2nc(SCC(N)=O)n[nH]2)cc1	IMP-1 inh 5.2
COc1ccc(C)cc1N=Nc1ccc(O)c2ncccc12	aSyn UTR inh 68 (no result: Mdm2 MdmX PPI, 697 NFkB inh, Jurkat NFkB inh)
CCNc1nc(C)nc2c1oc1ccccc12	none
CC(C)Cn1c(=O)c2sccc2n2c(CCCC(=O)N3CCC(N4CCCCC4)CC3)nnc12	VIM-2 inh 7.7
Nc1ccc(-c2nc3ccc(C(=O)O)cc3s2)cc1	aSyn UTR inh 95.4 (no result: Mdm2 MdmX PPI, 697 NFkB inh, Jurkat NFkB inh)
c1ccc(-c2nnc(-c3ccccn3)s2)nc1	aSyn UTR inh 78
Cc1ccc(-c2cc3c(nn2)-c2ccccc2C3=O)cc1	aSyn UTR inh 86
COCCCN(C(=O)CC1OC(=O)c2ccccc21)c1c(N)n(Cc2ccccc2)c(=O)[nH]c1=O (stereo unspecified)	none
CCOC(=O)N1CCN(S(=O)(=O)c2ccc(C(=O)N(CCN(CC)CC)c3nc4ccc(C)cc4s3)cc2)CC1	none
COc1ccc(N2C(=O)[C@@H]3[C@H](C2=O)[C@H]2c4ccccc4C=CN2[C@@H]3C(=O)Nc2ccccc2)cc1	IMP-1 inh 42 (no result: aSyn UTR inh)
CN(Cc1ccco1)S(=O)(=O)c1nnc(NC(=O)c2ccccc2Cl)s1	VIM-2 inh 9.1
